Results taken from PubChem BioAssay.
Inconclusive results are not listed.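 The calls were made as follows, unless noted: active = inhibition over a set limit, the all-compound mean plus 3 SD, in both replicate runs; inconclusive = over that limit in just one replicate run; inactive = at or under that limit in both runs.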

What was measured:
[1] = S. cerevisiae growth inhibition in permissive medium (OD615), pilot counter-assay for S. cerevisiae lifespan shortening project, permissive growth control (AID 705;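 active = growth inhibition above 25% in both replicates, a cutoff set 3 SD above the mean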); details: OD615, 24 h, at 10 µM, hits give high values
How it was run: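 Material: engineered DeaD yeast; Compound: one dose 10 µM, DMSO 0.25% final; Detection: absorbance (optical density) at 615 nm; Buffer or medium: permissive raffinose/galactose medium; Timing: 24 h exposure, 30 °C.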

[2] = S. cerevisiae growth inhibition in restrictive medium, OD615, pilot screen, restrictive growth control, yeast lifespan reduction project (AID 706;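 active = growth inhibition above a set limit, 3 SD over mean compound inhibition, in both replicates, cut at about 43% in these data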;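 also: modified DeaD lifespan yeast strain shifted to restrictive glucose medium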); details: OD615, 48 h, at 10 µM, hits give high values
How it was run: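 Buffer or medium: restrictive glucose medium (CSMM-D); test system: modified S. cerevisiae; doses: single dose of 10 µM compound final, 0.25% DMSO; schedule: 48 h compound exposure at 30 °C; detection: absorbance (optical density) measured at 615 nm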

[3] = doxorubicin toxicity protection in MRP-1 cells – H69AR cells, CellTiter-Glo, duplicate, MRP-1 activator project, pilot screen (AID 807;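 active = viability increase at or above a cutoff of the median across tested compounds plus 3 SD, cut at about 8.5% in these data, passing the limit was not always enough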;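 also: compound pretreatment 18-22 h then 72 h combined with doxorubicin; 0% = doxorubicin alone and 100% = vehicle without doxorubicin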); details: H69AR viability with doxorubicin, CellTiter-Glo luminescence; at 10 µM; hits give high values
[4] = viability of HCT116 without oncogenic beta-catenin – human colon tumor cells, pilot screen (AID 823;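 active = cell viability at or below a set limit in both duplicate runs, the limit being the all-compound median minus 4 SD, cut at about 23% in these data, passing the limit was not always enough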;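 also: 0% = wells killed by 20 µM Hyamine and 100% = untreated DMSO cell wells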); details: HCT116 beta-catenin knockout viability, CellTiter-Glo, 60 h; at 10 µM; hits give low values
[5] = viability of PTEN-null HCT116 cells – cell-based, HCT116 clonal line, CellTiter-Glo, pilot screen (AID 824;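 active = viability at or below 27.92% in each of two runs, the all-compound median minus 4 SD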;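 also: 0% = 20 µM Hyamine control and 100% = vehicle cell control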); details: HCT116 PTEN-deleted viability, 60 h, at 10 µM, hits give low values
[6] = RAM pathway blockade in budding yeast – dse1pr::URA3 reporter, 5-FOA selection, pilot screen (AID 869);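 also: 0% = DMSO wells with no growth and 100% = 10 µM 1-NA-PP1 with full growth; RAM network block rescues cells from 5-FOA so hits raise OD615 growth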; details: S. cerevisiae dse1pr::URA3 5-FOA growth, OD615, 2 d; at 10 µM; hits give high values; strain carries analog-sensitive mutant Cbk1 kinase
[7] = RAM signaling pathway blockade in yeast – S. cerevisiae, Pdr1DBD-CYC8 efflux-inhibited sensitized strain, primary screen (AID 1298;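 active = RAM network inhibition above 8.4% in each of two replicates, 3 SD over the compound average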;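 also: 0% = DMSO untreated cells without growth and 100% = 10 µM 1-NA-PP1 full growth; higher means more yeast growth rescued from 5-FOA killing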); details: S. cerevisiae cbk1-as DSE1-URA3 strain, 5-FOA growth OD615, 2 d; at 50 µM; hits give high values

CC(CCc1ccco1)NC(=O)Cn1ncc2c(=O)oc3ccccc3c21 (stereo unspecified)
inactive: growth inhibition [1] -15.7% | growth inhibition [2] -12.5% | viability increase [3] -3.03% | viability [4] 105% | viability [5] 93.7% | inhibition [6] 1.96% | RAM network inhibition [7] 5.79%

COCCn1c(CN2CC(C)CC(C)C2)nc2c1c(=O)n(C)c(=O)n2C (stereo unspecified)
inactive: growth inhibition [1] 8.93% | growth inhibition [2] 9.36% | viability increase [3] 0.07% | viability [4] 90.4% | viability [5] 98.5% | inhibition [6] -0.14% | RAM network inhibition [7] -0.26%

CC(C)OC(=O)CSc1nnc(-c2ccncc2)n1N
inactive: growth inhibition [1] -8.12% | growth inhibition [2] -10.2% | viability increase [3] -2.11% | viability [4] 97.5% | viability [5] 97.1% | inhibition [6] 1.8% | RAM network inhibition [7] 3.83%

CC(C)C12CN3CC(C(C)C)(CN(C1)C3c1ccccc1)C2O (stereo unspecified)
inactive: growth inhibition [1] 6% | growth inhibition [2] 2.74% | viability increase [3] -1.42% | viability [4] 96.2% | viability [5] 93.6% | inhibition [6] 1.8% | RAM network inhibition [7] 3.93%

CCOC(=O)CSc1nc(C)cc(Oc2ccc(=O)n(C)n2)n1
inactive: growth inhibition [1] -17.4% | growth inhibition [2] -8.09% | viability increase [3] 0.54% | viability [4] 102% | viability [5] 97.5% | inhibition [6] 1.12% | RAM network inhibition [7] 0.42%

CCOC(=O)NCCc1ccc(OC)cc1
inactive: growth inhibition [1] -4.17% | growth inhibition [2] 5.72% | viability increase [3] 1.36% | viability [4] 99.9% | viability [5] 95.8% | inhibition [6] 1.83% | RAM network inhibition [7] 0.56%

Cc1nc2sc(C(c3cccs3)N3CCN(C(=O)c4ccco4)CC3)c(O)n2n1 (stereo unspecified)
inactive: growth inhibition [1] -1.15% | growth inhibition [2] -6.47% | viability increase [3] -3.62% | viability [4] 102% | viability [5] 100% | inhibition [6] 0.74% | RAM network inhibition [7] -1.05%

CCOC(=O)N1CCC(N2C(=O)c3ccc(C(=O)NCc4ccc(F)cc4)cc3C2=O)CC1
inactive: growth inhibition [1] -0.31% | growth inhibition [2] -4.59% | viability increase [3] -1.21% | viability [4] 98.1% | viability [5] 100% | inhibition [6] 3.25% | RAM network inhibition [7] 8.97%

CC1CCCCC1NS(=O)(=O)c1ccc(S(=O)(=O)N2CCN(CCC#N)CC2)cc1 (stereo unspecified)
inactive: growth inhibition [1] -0.665% | growth inhibition [2] -2.72% | viability increase [3] -2.84% | viability [4] 86.2% | viability [5] 87.8% | inhibition [6] 0.54% | RAM network inhibition [7] 3.44%

COCCOC(=O)C1=C(C)NC(=O)NC1c1ccc(OC(=O)c2ccco2)c(OC)c1 (stereo unspecified)
inactive: growth inhibition [1] 7.03% | growth inhibition [2] -14.5% | viability increase [3] -2.68% | viability [4] 97.8% | viability [5] 92.7% | inhibition [6] 2.5% | RAM network inhibition [7] 4.12%

CCOC(=O)N1CCN(CC(=O)c2ccc3c(c2)CCN3C(C)=O)CC1
inactive: growth inhibition [1] 0.355% | growth inhibition [2] -1.94% | viability increase [3] -1.31% | viability [4] 100% | viability [5] 96.6% | inhibition [6] 2.14% | RAM network inhibition [7] 6.23%

CCn1c(C(C)NC(C)=O)nc2ccccc21 (stereo unspecified)
inactive: growth inhibition [1] -13.6% | growth inhibition [2] -5.8% | viability increase [3] 0.8% | viability [4] 112% | viability [5] 106% | inhibition [6] 2.2% | RAM network inhibition [7] 3.48%

COc1cc(C2C(C(=O)Nc3ccccc3OC)=C(C)Nc3ncnn32)ccc1O (stereo unspecified)
inactive: growth inhibition [1] -14.3% | growth inhibition [2] 14.1% | viability increase [3] -2.38% | viability [4] 100% | viability [5] 95.3% | inhibition [6] 1.42% | RAM network inhibition [7] -0.99%

Cn1c(=O)c2c(nc(NCc3ccccc3)n2Cc2ccc(F)cc2)n(C)c1=O
inactive: growth inhibition [1] -2.42% | growth inhibition [2] -16.9% | viability increase [3] -5.47% | viability [4] 65.9% | viability [5] 54.1% | inhibition [6] 2.54% | RAM network inhibition [7] 3.33%

COc1ccccc1C(=O)Nc1ccc2oc(-c3ccc(F)cc3)nc2c1
inactive: growth inhibition [1] -2.88% | growth inhibition [2] 0.83% | viability increase [3] -2.78% | viability [4] 96% | viability [5] 96.5% | inhibition [6] 2.88% | RAM network inhibition [7] 1.85%

Cn1c(=O)c2c(nc(N3CCN(Cc4ccccc4)CC3)n2CCSc2ncccn2)n(C)c1=O
inactive: growth inhibition [1] -9.24% | growth inhibition [2] -14% | viability increase [3] -0.19% | viability [4] 100% | viability [5] 106% | inhibition [6] 1.07% | RAM network inhibition [7] 2.77%

O=C(Nc1scc(-c2cccs2)c1C(=O)O)c1cccs1
inactive: growth inhibition [1] -11.8% | growth inhibition [2] -9.07% | viability increase [3] 3.64% | viability [4] 103% | viability [5] 105% | inhibition [6] 1.41% | RAM network inhibition [7] 0.42%

CN(CC(CC(=O)Nc1nncs1)c1ccccc1)S(=O)(=O)c1ccccc1 (stereo unspecified)
inactive: growth inhibition [1] -13.9% | growth inhibition [2] -11.4% | viability increase [3] -1.16% | viability [4] 96.2% | viability [5] 81.2% | inhibition [6] 1.82% | RAM network inhibition [7] 3.38%

Cc1ccccc1NC(=O)CN(C)S(=O)(=O)c1cccc2cccnc12
inactive: growth inhibition [1] -2.9% | growth inhibition [2] -1.7% | viability increase [3] -0.34% | viability [4] 105% | viability [5] 95.7% | inhibition [6] 1.74% | RAM network inhibition [7] 2.49%

CCCS(=O)(=O)c1nc(S(=O)(=O)c2ccc(C)cc2)c(NCCN2CCOCC2)s1
inactive: growth inhibition [1] -8.93% | growth inhibition [2] -6.58% | viability increase [3] -0.11% | viability [4] 93.7% | viability [5] 86.7% | inhibition [6] 1.04% | RAM network inhibition [7] 6.38%

CC1CCCCN1S(=O)(=O)c1coc(C(N)=O)c1 (stereo unspecified)
inactive: growth inhibition [1] -12.1% | growth inhibition [2] -13.6% | viability increase [3] -2.18% | viability [4] 105% | viability [5] 96.8% | inhibition [6] 3% | RAM network inhibition [7] 0.05%

Cc1ccc(-n2nnc3c(=O)n(Cc4cccc(C)c4)cnc32)cc1
inactive: growth inhibition [1] -5.14% | growth inhibition [2] -6.1% | viability increase [3] 1.15% | viability [4] 99.9% | viability [5] 93.7% | inhibition [6] 2.65% | RAM network inhibition [7] 1.34%

NC(=O)c1ccsc1NC(=O)C1CCCCC1
inactive: growth inhibition [1] -3.66% | growth inhibition [2] -5.7% | viability increase [3] -0.9% | viability [4] 102% | viability [5] 101% | inhibition [6] 0.965% | RAM network inhibition [7] 0.22%
